Data taken from publication PMC3831729 (Indian Journal of Pharmaceutical Sciences, 2013).
Values after ≈ are worked out from the molar mass of the structure shown.

How the values were obtained:
[1] = tested on: M. tuberculosis H37Rv versus NIH 3T3; experiment: Selectivity index; parameters: species or system Mycobacterium tuberculosis; details: IC50 NIH 3T3 / MIC M. tuberculosis H37Rv
In short: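 SI = IC50/MIC. MIC against M. tuberculosis H37Rv came from broth microdilution microplate alamar blue assay (MABA), with compounds tested at 100-1.56 μg/ml. […] IC50 was derived by nonlinear regression of % inhibition against log10 concentration.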

Coryne bacterium = experiment: Zone of inhibition, disk diffusion; assay type: cell-based
Rhodospirillum rubrum = experiment: MIC, two-fold serial dilution; assay type: cell-based; details: 24 h, read-out: R. ruberum MIC× 10^−3
Candida albicans = experiment: MIC, two-fold serial dilution; assay type: cell-based; details: read-out: C. albicans MIC× 10^−3
In short: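 Fungal MIC determined by two-fold serial dilution, with clotrimazole as reference standard. Growth was scored visually after 72-96 h incubation. MIC was taken as the lowest concentration with no visible growth.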

Vibrio cholerae = experiment: MIC, two-fold serial dilution; assay type: cell-based; details: 24 h, read-out: V. cholerae MIC× 10^−3
[2] = tested on: M. tuberculosis H37Rv (MTB); experiment: Microplate alamar blue assay; assay type: cell-based, Mycobacterium tuberculosis; details: MABA, screened at 100-1.56 μg/ml; - indicates no inhibition
Bacillus lentus = experiment: Zone of inhibition, disk diffusion; assay type: cell-based
Escherichia coli = experiment: Zone of inhibition, disk diffusion; assay type: cell-based; details: E. coli, 100 μg/disk

O=C1NN=C(N=Cc2ccccc2)C1=NNn1c(-c2ccccc2)nc2ccccc2c1=O [QSP1, 3-{2-[-5-oxo-3-[-(phenylmethylidene)amino]-4,5-dihydro-1H-pyrazol-4-ylidene]hydrazin-1-yl}-2-phenyl-3,4-dihydroquinazolin-4-one]
Selective Index (SI) (SI=IC50/MIC) [1]: 10.92

O=C1NN=C(N=Cc2ccccc2O)C1=NNn1c(-c2ccccc2)nc2ccccc2c1=O [QSP2, 3-{2-[-3-[-[(2-hydroxyphenyl)methylidene]amino]-5-oxo-4,5-dihydro-1H-pyrazol-4-ylidene]hydrazin-1-yl}-2-phenyl-3,4-dihydroquinazolin-4-one]
Selective Index (SI) (SI=IC50/MIC) [1]: 16.32

CC1=NN(CNc2ccc(Cl)cc2)C(=O)C1=NNn1c(-c2ccccc2)nc2ccccc2c1=O [QP4, 3-{2-[-1-{[(4-chlorophenyl)amino]methyl}-3-methyl-5-oxo-4,5-dihydro-1H-pyrazol-4-ylidene] hydrazin-1-yl}-2-phenyl-3,4-dihydroquinazolin-4-one]
C. bacterium % of I (Coryne bacterium): 90%

O=C1NN=C(N=Cc2ccc(O)c(O)c2)C1=NNn1c(-c2ccccc2)nc2ccccc2c1=O [QSP4, 3-{2-[-3-[-[(3,4-dihydroxyphenyl)methylidene]amino]-5-oxo-4,5-dihydro-1H-pyrazol-4-ylidene] hydrazin-1-yl}-2-phenyl-3,4-dihydroquinazolin-4-one]
MIC (Rhodospirillum rubrum): 26.7 µM (≈ 12.5 µg/mL) | MIC (Candida albicans): 26.7 µM (≈ 12.5 µg/mL) | MIC (Vibrio cholerae): 26.7 µM (≈ 12.5 µg/mL)

CC[C@@H](CO)NCCN[C@@H](CC)CO [Ethambutol, ethambutol]
TB Activity MIC×10^-3 (MTB37RV) [2]: 07.60 ×10^-3 μM/ml

CC(=O)NCN1N=C(C)C(=NNn2c(-c3ccccc3)nc3ccccc3c2=O)C1=O [QP9, N-{[-3-methyl-5-oxo-4-[2-(4-oxo-2-phenyl-3,4-dihydroquinazolin-3-yl)hydrazin-1-ylidene]-4,5-dihydro-1H-pyrazol-1-yl]methyl}acetamide]
B. lentus % of I (Bacillus lentus): 95% | Selective Index (SI) (SI=IC50/MIC) [1]: 18.16

O=C1NN=C(N=Cc2ccc(O)cc2O)C1=NNn1c(-c2ccccc2)nc2ccccc2c1=O [QSP3, 3-{2-[-3-[-[(2,4-dihydroxyphenyl)methylidene]amino]-5-oxo-4,5-dihydro-1H-pyrazol-4-ylidene] hydrazin-1-yl}-2-phenyl-3,4-dihydroquinazolin-4-one]
Selective Index (SI) (SI=IC50/MIC) [1]: 08.35

CC1=NN(CNC(=O)c2ccccc2)C(=O)C1=NNn1c(-c2ccccc2)nc2ccccc2c1=O [QP11, N-{[-3-methyl-5-oxo-4-[2-(4-oxo-2-phenyl-3,4-dihydroquinazolin-3-yl)hydrazin-1-ylidene]-4,5-dihydro-1H-pyrazol-1-yl]methyl}benzamide]
B. lentus % of I (Bacillus lentus): 95% | TB Activity MIC×10^-3 (MTB37RV) [2]: 06.49 ×10^-3 μM/ml

CC1=NN(CNc2ccc(C(=O)O)cc2)C(=O)C1=NNn1c(-c2ccccc2)nc2ccccc2c1=O [QP6, 4-({[-3-methyl-5-oxo-4-[2-(4-oxo-2-phenyl-3,4-dihydroquinazolin-3-yl)hydrazin-1-ylidene]-4,5-dihydro-1H-pyrazol-1-yl]methyl}amino)benzoic acid]
C. bacterium % of I (Coryne bacterium): 90% | antibacterial activity relative to standard drug ciprofloxacin (Escherichia coli): 1.5 times

CC1=NN(CNc2ccc(O)cc2)C(=O)C1=NNn1c(-c2ccccc2)nc2ccccc2c1=O [QP3, 3-{2-[-1-{[(4-hydroxyphenyl)amino]methyl}-3-methyl-5-oxo-4,5-dihydro-1H-pyrazol-4-ylidene] hydrazin-1-yl}-2-phenyl-3,4-dihydroquinazolin-4-one]
Selective Index (SI) (SI=IC50/MIC) [1]: 01.16

O=C(O)c1cn(C2CC2)c2cc(N3CCNCC3)c(F)cc2c1=O [CFN, ciprofloxacin]
TB Activity MIC×10^-3 (MTB37RV) [2]: 09.40 ×10^-3 μM/ml
